Experiments:
[1] = tested on: pS6 in RD xenograft tumors; assay: Tumor PD biomarker, MSD immunoassay; assay type: in vivo, mice; conditions: RD xenografts, end of therapeutic study
Procedure, shortened: (§1)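 Female 6-8-week athymic nude (Ncr) mice bore subcutaneous flank RD xenografts (5 × 10⁶ cells in 25% matrigel). Once tumors reached ≈5 mm (n=6/group), mice received daily oral dosing for 19-22 days, alone or combined, with vehicle controls: MEK inhibitor 10mg/kg (10% DMSO water), TORC1/2 inhibitor 10 or 20mg/kg (acidified water), PI3K/mTOR inhibitor 25mg/kg (10% NMP/90% PEG300). Tumors were excised and snap-frozen at termination. MSD electrochemiluminescence gave phospho/total ratios in 10μg lysate.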

[2] = tested on: stable p110α KD and control (CONSH) cell lines (RH30, RMS-1, RD, RMS-YM); assay: MTS growth inhibition in paired CONSH and stable p110α KD lines; assay type: cell-based, human; conditions: MTS growth inhibition curves, 72hr exposure
Procedure, shortened: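 Lines were transduced with lentiviral PIK3CA or control shRNA at MOI 10 with polybrene (4μg/ml). Puromycin selection (2.5μg/ml) ran from day 2, and stable lines were derived over about 4 weeks. Cells were grown in DMEM with 10% FBS at 37°C, 5% CO2. MTS growth inhibition curves were run after 72hr continuous exposure to the test compound, diluted from 10mM stock.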

[3] = tested on: mTor; conditions: cited from earlier work
[4] = Plasma and tumor pharmacokinetics; assay type: in vivo, mice; conditions: for plasma concentrations when administered alone: AZD8055 compared with NVP-BEZ235; for plasma level 16hrs following treatment: 10mg/kg p.o., mice bearing RD xenografts
Procedure, shortened: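 Female 6-8 week athymic nude (Ncr) mice carried subcutaneous RD xenografts (5 × 10⁶ cells, 25% matrigel). Oral dosing at 0.1mL/10g: MEK inhibitor 10mg/kg in 10% DMSO water; TORC1/2 inhibitor 10 or 20mg/kg in acidified water; PI3K/mTOR inhibitor 25mg/kg in 10% NMP/90% PEG300. Given alone or combined. Plasma and tumors were sampled at various times (n=3), or 3hrs after the final daily dose (19-22 days). Analysed by LC-MS/MS with MRM.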

[5] = tested on: PI3K/mTORC1/2; conditions: cited from earlier work
[6] = tested on: pAKT (Ser473) in RD xenograft tumors; assay: Tumor PD biomarker, MSD immunoassay; assay type: in vivo, mice; conditions: RD xenografts, end of therapeutic study
Procedure, shortened: as §1

[7] = tested on: p110β; assay: PI3K isoform inhibition profile, p110β versus p110α; assay type: biochemical; conditions: Suppl Fig S4A
[8] = tested on: pERK1/2 in RD cells; assay: Western immunoblot biomarker time course in RD cells; assay type: cell-based, human; conditions: 0.5× and 1.0× GI50 concentrations, 48hr time course
Procedure, shortened: (§2)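 RD cells (DMEM, 10% FBS, 37°C) were treated with single agents or the combination at 0.5× and 1.0× GI₅₀ concentrations and sampled at time points up to 48h. Lysates (10μg) were run on Bis-Tris/Tris-Acetate gels and transferred to PVDF. Primary antibody 1:1,000 overnight at 4°C; HRP secondary 1:10,000 for 2h at room temperature; ECL Plus detection. PhosphorImager quantitation; treated/control levels expressed as % of time 0.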

[9] = tested on: pERK in RD xenograft tumors; assay: Tumor PD biomarker, MSD immunoassay; assay type: in vivo, mice; conditions: RD xenografts, end of therapeutic study
Procedure, shortened: as §1

[10] = tested on: RD cells; assay: GI50; assay type: cell-based, human; conditions: RD cells with NRAS mutation
Procedure, shortened: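 RD cells in DMEM with 10% FBS at 37°C, 5% CO2. Compounds prepared as 10mM stocks, then diluted in medium. MTS read-out after 72hr continuous exposure; GI₅₀ = concentration giving 50% inhibition of proliferation. Isobologram: GI₅₀ of each single agent, plus GI₅₀ of one agent at several fixed sub-GI₅₀ concentrations of the other. These are plotted on the axes, with a diagonal line as theoretical additivity.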

[11] = tested on: pS6 in RD cells; assay: Western immunoblot biomarker time course in RD cells; assay type: cell-based, human; conditions: 0.5× and 1.0× GI50 concentrations, 48hr time course
Procedure, shortened: as §2

[12] = tested on: p110α; assay: PI3K isoform inhibition profile, p110α versus other isoforms; assay type: biochemical; conditions: Suppl Fig S4A
[13] = tested on: MEK1/2; conditions: read-out: IC50 concentration for MEK1/2; cited from earlier work
[14] = tested on: pSer473AKT in RD cells; assay: Western immunoblot biomarker time course in RD cells; assay type: cell-based, human; conditions: 0.5× and 1.0× GI50 concentrations, 48hr time course
Procedure, shortened: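 RD cells (DMEM, 10% FBS, 37°C, 5% CO2) treated with test compounds singly or combined; protein extracted at time points over 48 hr. Lysates BCA-quantified, 10 μg on Bis-Tris or Tris-Acetate gels, PVDF transfer, primary 1:1,000 overnight 4°C, HRP secondary 1:10,000 2 h RT, ECL Plus, phosphorimager quantitation. Control and treated loaded side by side; treated/control phospho-levels given as % of time 0.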

[15] = 10mg/kg p.o. each, versus alone

SMILES	change of tumor S6 phosphorylation [1]	sensitivity of stable p110α KD lines compared with CONSH counterparts [2]	plasma concentration range in combination with AZD6244 versus alone ([4]; 3hrs following the final dose)	plasma concentrations when administered alone ([4]; 3hrs following the final dose)	change of tumor AKT phosphorylation [6]	pERK levels [8]	plasma level 16hrs following treatment [4]	single-agent sensitivity of RD cells [10]	also measured
Cn1c(=O)n(-c2ccc(C(C)(C)C#N)cc2)c2c3cc(-c4cnc5ccccc5c4)ccc3ncc21 [NVP-BEZ235]	equally efficient in reducing AKT and S6 phosphorylation	more sensitive to mTOR inhibition than their CONSH counterparts	increased	in the same range	equally efficient in reducing AKT and S6 phosphorylation	–	–	–	concentrations at which it predominantly inhibits mTOR [3]: less than 100 nM; concentrations at which it is a dual PI3K/mTORC1/2 inhibitor [5]: above 500 nM
Cc1cc(C(C)Nc2ccccc2)c2nc(N3CCOCC3)cc(=O)n2c1 (stereo not drawn) [TGX221]	–	only the RMS-1 stable KD cell line, with minimal p110α and δ expression, showed increased sensitivity	–	–	–	–	–	–	selectivity for p110β versus p110α [7]: 78 fold
FC(F)c1nc2ccccc2n1-c1nc(N2CCOCC2)nc(N2CCOCC2)n1 [ZSTK474]	–	increased sensitivity	–	–	–	–	–	–	IC50 ([3]; read-out: IC50 against mTor): 377 nM
COc1ccc(-c2ccc3c(N4CCOC[C@@H]4C)nc(N4CCOC[C@@H]4C)nc3n2)cc1CO [AZD8055]	equally efficient in reducing AKT and S6 phosphorylation	more sensitive to mTOR inhibition than their CONSH counterparts	increased	in the same range	equally efficient in reducing AKT and S6 phosphorylation	increased pERK levels	close to, or below, the limit of detection	relatively resistant	plasma and tumor levels in combination with AZD6244 [4, 15]: higher; change of tumor pERK levels [9]: increased pERK levels to a greater extent than NVP-BEZ235; pS6 levels / inhibition of S6 phosphorylation [11]: concentration dependent
Nc1cc(C(F)(F)F)c(-c2cc(N3CCOCC3)nc(N3CCOCC3)n2)cn1 [BMK120]	–	No differences in sensitivity	–	–	–	–	–	–	selectivity for p110α versus the other isoforms [12]: modestly selective for p110α versus the other isoforms
Cn1cnc2c(F)c(Nc3ccc(Br)cc3Cl)c(C(=O)NOCCO)cc21 [AZD6244]	–	only the RMS-1 KD line (lacking both p110α and p110δ) exhibited significantly enhanced sensitivity	–	–	–	ablated pERK levels at all time points and both concentrations	close to, or below, the limit of detection	relatively resistant	elimination phase in combination with AZD8055 [4, 15]: extended; peak plasma concentrations in combination with AZD8055 [4, 15]: reduced; plasma AZD6244 concentrations in combination with NVP-BEZ235 ([4]; 3hrs following the final dose): reduced plasma concentrations of AZD6244 to a similar extent as AZD8055; IC50 [13]: 14 nM; pSer473AKT levels [14]: increased p^Ser473AKT levels
